# Measured values: ChEMBL document CHEMBL3046706, “Synthesis and quantitative structure-activity relationships of new 2,5-disubstituted-1,3,4-oxadiazoles” (2001)
# Columns and labels:
# Assay type in all cases: functional
# [1] = system: Mythimna separata; experiment: Insecticidal activity against second-instar larvae of Mythimna separata (Oriental armyworm) fed on compound-treated mealie leaves measured after 5 days; conditions: 120 h
# Procedure, shortened: (§1)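 Second-instar Pseudaletia separata larvae were fed compound-treated mealie leaves, with fresh treated leaves added daily, at about 20 °C in a well-ventilated room. Percent mortality at 5 days was based on the number and size of live larvae relative to untreated controls. LC50 values are in μg/mL and were converted to pLC50 (−log LC50).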
# [2] = system: Mythimna separata; experiment: Insecticidal activity against second-instar larvae of Mythimna separata (Oriental armyworm) fed on compound-treated mealie leaves at pLC50 measured after 5 days; procedure, shortened: as §1
# [3] = system: Spodoptera eridania; experiment: Insecticidal activity against second-instar larvae of Spodoptera eridania fed on compound-treated corn leaves measured after 5 days; conditions: 120 h
Structure (SMILES),LC50 [1],mortality [2],LC50 [3]
Clc1ccc(OCc2nnc(-c3ccc(Cl)cc3Cl)o2)cc1,15.8 µM,–,–
Fc1cc(-c2nnc(COc3ccc(Cl)cc3Cl)o2)c(Cl)cc1Cl,1700 µM,–,–
Fc1cc(-c2nnc(COc3ccc(Cl)cc3)o2)c(Cl)cc1Cl,55 µM,–,–
Fc1cccc(-c2nnc(COc3ccc(Cl)cc3)o2)c1,> 1000 µM,0%,–
CC1(C)C(C=C(Cl)Cl)C1c1nnc(-c2cccs2)o1 (mixture of isomers),> 1000 µM,0%,–
Clc1ccc(OCc2nnc(-c3ccc(Cl)cc3Cl)o2)c(Cl)c1,776 µM,–,–
Fc1cccc(-c2nnc(-c3cc(F)c(Cl)cc3Cl)o2)c1,–,–,51.3 µM
Fc1cc(-c2nnc(-c3ccc(Cl)cc3Cl)o2)c(Cl)cc1Cl,–,–,5.25 µM
CC1(C)C(C=C(Cl)Cl)C1c1nnc(/C=C/c2ccccc2)o1 (mixture of isomers),> 1000 µM,0%,–
Fc1cc(-c2nnc(COc3ccccc3Cl)o2)c(Cl)cc1Cl,14.5 µM,–,–
Clc1ccc(OCc2nnc(-c3cccnc3Cl)o2)cc1,> 1000 µM,0%,–
CC1(C)C(C=C(Cl)Cl)C1c1nnc(-c2ccc(Cl)cc2)o1 (mixture of isomers),> 1000 µM,0%,–
Fc1cc(-c2nnc(-c3cc(F)c(Cl)cc3Cl)o2)c(Cl)cc1Cl,–,–,1.78 µM
Clc1ccc(OCc2nnc(-c3ccc(Cl)nc3)o2)cc1,> 1000 µM,7%,–
CC1(C)[C@@H](C=C(Cl)Cl)[C@@H]1c1nnc(-c2ccc(Cl)cc2Cl)o1 (relative stereo),123 µM,–,–
CC1(C)C(C=C(Cl)Cl)C1c1nnc(-c2cccc(F)c2)o1 (configuration not stated),–,–,759 µM
Clc1ccc(-c2nnc(-c3ccc(Cl)cc3Cl)o2)c(Cl)c1,–,–,10.2 µM
CC1(C)[C@@H](C=C(Cl)Cl)[C@@H]1c1nnc(-c2ccccc2)o1 (relative stereo),1380 µM,–,–
CC1(C)C(C=C(Cl)Cl)C1c1nnc(-c2cc(F)c(Cl)cc2Cl)o1 (configuration not stated),–,–,562 µM
COc1ccc(-c2nnc(C3C(C=C(Cl)Cl)C3(C)C)o2)cc1 (mixture of isomers),> 1000 µM,0%,–
